From ChEMBL document CHEMBL1155296, “Design, synthesis and biological evaluation of novel pyridine derivatives as anticancer agents and phosphodiesterase 3 inhibitors” (Bioorg Med Chem, 2009)

target: T1, cGMP-inhibited 3',5'-cyclic phosphodiesterase 3A (Homo sapiens, UniProt Q14432); assay: Inhibition of human recombinant PDE3A assessed as cAMP hydrolysis at 50 uM after 60 mins by fluorescence polarization assay using fluorescein-tagged cAMP as substrate; conditions: not given
How it was run: (§1)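 Single-point screen at 50 μM in triplicate. Recombinant PDE3A in 10 mM Tris-HCl pH 7.2, 10 mM MgCl2, 0.05% NaN3, 0.1% phosphate-free BSA. Substrate 50 nM FI-cAMP and/or TAMRA-cGMP, hydrolysis read simultaneously by IMAP fluorescence polarization after 60 min at room temperature and termination with binding solution.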

T1 sequence (Q14432 whole entry): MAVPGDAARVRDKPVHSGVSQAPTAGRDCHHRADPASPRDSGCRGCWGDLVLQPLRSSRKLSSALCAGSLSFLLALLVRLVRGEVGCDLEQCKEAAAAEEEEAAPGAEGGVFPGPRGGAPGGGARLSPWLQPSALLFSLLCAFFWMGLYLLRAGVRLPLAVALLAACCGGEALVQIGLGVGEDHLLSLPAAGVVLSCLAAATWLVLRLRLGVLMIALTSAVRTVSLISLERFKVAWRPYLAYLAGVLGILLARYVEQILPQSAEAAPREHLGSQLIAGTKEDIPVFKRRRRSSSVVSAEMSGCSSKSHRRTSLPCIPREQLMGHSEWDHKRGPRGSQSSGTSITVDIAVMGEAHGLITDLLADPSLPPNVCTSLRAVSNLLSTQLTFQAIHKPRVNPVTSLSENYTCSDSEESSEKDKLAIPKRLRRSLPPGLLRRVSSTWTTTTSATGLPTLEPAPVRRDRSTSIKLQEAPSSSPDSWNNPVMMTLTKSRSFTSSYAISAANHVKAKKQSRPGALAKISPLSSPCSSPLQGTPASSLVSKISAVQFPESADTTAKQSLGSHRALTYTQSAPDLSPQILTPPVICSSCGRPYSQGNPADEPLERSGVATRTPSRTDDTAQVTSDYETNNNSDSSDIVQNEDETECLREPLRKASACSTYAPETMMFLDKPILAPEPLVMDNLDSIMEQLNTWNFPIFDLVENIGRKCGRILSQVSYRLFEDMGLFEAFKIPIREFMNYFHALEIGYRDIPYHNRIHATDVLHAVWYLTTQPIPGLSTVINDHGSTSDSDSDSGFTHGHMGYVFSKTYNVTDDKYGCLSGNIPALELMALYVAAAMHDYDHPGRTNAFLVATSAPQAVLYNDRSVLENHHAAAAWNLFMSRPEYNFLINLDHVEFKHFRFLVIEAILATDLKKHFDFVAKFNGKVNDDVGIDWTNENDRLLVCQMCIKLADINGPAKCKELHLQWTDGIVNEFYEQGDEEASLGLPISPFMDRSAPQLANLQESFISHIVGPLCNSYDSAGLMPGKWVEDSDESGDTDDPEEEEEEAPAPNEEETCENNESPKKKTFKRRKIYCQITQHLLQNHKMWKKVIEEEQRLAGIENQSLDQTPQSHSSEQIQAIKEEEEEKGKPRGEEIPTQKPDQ

| SMILES | inhibition |
| --- | --- |
| CCOc1ccc(-c2cc(-c3ccc(Br)cc3)[nH]c(=N)c2C#N)cc1 | 30% |
| CCOc1ccccc1-c1cc(-c2ccc3c(c2)OCO3)[nH]c(=N)c1C#N | 19% |
| N#Cc1c(-c2ccsc2)cc(-c2ccc(Br)cc2)[nH]c1=O | 2% |
| Cc1[nH]c(=O)c(C#N)cc1-c1ccncc1 [MILRINONE] | 77% |
| N#Cc1c(-c2ccsc2)cc(-c2ccc3c(c2)OCO3)[nH]c1=O | 8% |
| N#Cc1c(-c2cccs2)cc(-c2ccc3c(c2)OCO3)[nH]c1=O | 32.3% |
| CCOc1ccc(-c2cc(-c3ccc4c(c3)OCO4)[nH]c(=N)c2C#N)cc1 | 45.9% |
| CCOc1ccc(-c2cc(-c3ccc4c(c3)OCO4)[nH]c(=O)c2C#N)cc1 | 10.5% |
| N#Cc1c(-c2cccs2)cc(-c2ccc(Br)cc2)[nH]c1=N | 3.57% |
| N#Cc1c(-c2cccs2)cc(-c2ccc(Br)cc2)[nH]c1=O | 3% |
| COc1ccccc1-c1cc(-c2ccc(Br)cc2)[nH]c(=O)c1C#N | 6.12% |
| N#Cc1c(-c2cccs2)cc(-c2ccc3c(c2)OCO3)[nH]c1=N | 5% |
| COc1ccccc1-c1cc(-c2ccc3c(c2)OCO3)[nH]c(=O)c1C#N | 30% |
| CCOc1ccc(-c2cc(-c3ccc(Br)cc3)[nH]c(=O)c2C#N)cc1 | 4.76% |
| CCOc1ccccc1-c1cc(-c2ccc(Br)cc2)[nH]c(=O)c1C#N | 13.1% |
| COc1ccccc1-c1cc(-c2ccc(Br)cc2)[nH]c(=N)c1C#N | 16.3% |
| CCOc1ccccc1-c1cc(-c2ccc3c(c2)OCO3)[nH]c(=O)c1C#N | 7.65% |
| COc1ccccc1-c1cc(-c2ccc3c(c2)OCO3)[nH]c(=N)c1C#N | 45% |
| N#Cc1c(-c2ccsc2)cc(-c2ccc(Br)cc2)[nH]c1=N | 1.5% |
| CCOc1ccccc1-c1cc(-c2ccc(Br)cc2)[nH]c(=N)c1C#N | 37.9% |
| N#Cc1c(-c2ccsc2)cc(-c2ccc3c(c2)OCO3)[nH]c1=N | 18% |

system: HT-29; assay: Growth inhibition of human HT-29 cells after 72 hrs by luminescent assay; format: functional, cell-based; conditions: HT-29, 72 h
How it was run: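 HT-29 cells (ATCC) in RPMI 1640 + 5% FBS, 37 °C, 5% CO2; only cultures >95% viable (Trypan blue) used. Seeded 5000 cells/well, 18–24 h before treatment. Live cells read by CellTiter-Glo luminescence (ATP content) 72 h post-treatment.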

| SMILES | IC50 |
| --- | --- |
| CCOc1ccc(-c2cc(-c3ccc(Br)cc3)[nH]c(=N)c2C#N)cc1 | 14.2 µM |
| CCOc1ccccc1-c1cc(-c2ccc3c(c2)OCO3)[nH]c(=N)c1C#N | 3 µM |
| Cc1[nH]c(=O)c(C#N)cc1-c1ccncc1 [MILRINONE] | > 50 µM |
| CCOc1ccc(-c2cc(-c3ccc4c(c3)OCO4)[nH]c(=N)c2C#N)cc1 | 12 µM |
| N#Cc1c(-c2cccs2)cc(-c2ccc(Br)cc2)[nH]c1=N | 35 µM |
| COc1ccccc1-c1cc(-c2ccc(Br)cc2)[nH]c(=N)c1C#N | 50 µM |
| COc1ccccc1-c1cc(-c2ccc3c(c2)OCO3)[nH]c(=N)c1C#N | 4.17 µM |
| CCOc1ccccc1-c1cc(-c2ccc(Br)cc2)[nH]c(=N)c1C#N | 13 µM |

target: T1, cGMP-inhibited 3',5'-cyclic phosphodiesterase 3A; assay: Inhibition of human recombinant PDE3A assessed as cGMP hydrolysis at 50 uM after 60 mins by fluorescence polarization assay using tetramethylrhodamine-tagged cGMP as substrate; conditions: not given; how it was run: as §1

| SMILES | inhibition |
| --- | --- |
| CCOc1ccc(-c2cc(-c3ccc(Br)cc3)[nH]c(=N)c2C#N)cc1 | 50% |
| CCOc1ccccc1-c1cc(-c2ccc3c(c2)OCO3)[nH]c(=N)c1C#N | 26.2% |
| N#Cc1c(-c2ccsc2)cc(-c2ccc(Br)cc2)[nH]c1=O | -5% |
| Cc1[nH]c(=O)c(C#N)cc1-c1ccncc1 [MILRINONE] | 35% |
| N#Cc1c(-c2ccsc2)cc(-c2ccc3c(c2)OCO3)[nH]c1=O | 20% |
| N#Cc1c(-c2cccs2)cc(-c2ccc3c(c2)OCO3)[nH]c1=O | 49.6% |
| CCOc1ccc(-c2cc(-c3ccc4c(c3)OCO4)[nH]c(=N)c2C#N)cc1 | -8.99% |
| CCOc1ccc(-c2cc(-c3ccc4c(c3)OCO4)[nH]c(=O)c2C#N)cc1 | 22.3% |
| N#Cc1c(-c2cccs2)cc(-c2ccc(Br)cc2)[nH]c1=O | 4% |
| COc1ccccc1-c1cc(-c2ccc(Br)cc2)[nH]c(=O)c1C#N | 15.1% |
| N#Cc1c(-c2cccs2)cc(-c2ccc3c(c2)OCO3)[nH]c1=N | 10% |
| COc1ccccc1-c1cc(-c2ccc3c(c2)OCO3)[nH]c(=O)c1C#N | 30% |
| CCOc1ccc(-c2cc(-c3ccc(Br)cc3)[nH]c(=O)c2C#N)cc1 | 10.8% |
| CCOc1ccccc1-c1cc(-c2ccc(Br)cc2)[nH]c(=O)c1C#N | 35.2% |
| CCOc1ccccc1-c1cc(-c2ccc3c(c2)OCO3)[nH]c(=O)c1C#N | 14.4% |
| COc1ccccc1-c1cc(-c2ccc3c(c2)OCO3)[nH]c(=N)c1C#N | 35% |
| N#Cc1c(-c2ccsc2)cc(-c2ccc(Br)cc2)[nH]c1=N | 42% |
| CCOc1ccccc1-c1cc(-c2ccc(Br)cc2)[nH]c(=N)c1C#N | 126% |
| N#Cc1c(-c2ccsc2)cc(-c2ccc3c(c2)OCO3)[nH]c1=N | 3% |

target: T1, cGMP-inhibited 3',5'-cyclic phosphodiesterase 3A; assay: Inhibition of human recombinant PDE3A assessed as cGMP hydrolysis after 60 mins by fluorescence polarization assay using tetramethylrhodamine-tagged cGMP as substrate; conditions: not given

| SMILES | IC50 |
| --- | --- |
| CCOc1ccccc1-c1cc(-c2ccc(Br)cc2)nc(N)c1C#N | 27 µM |

system: HT-29; assay: Growth inhibition of human HT-29 cells at 50 uM after 72 hrs by luminescent assay; format: functional; conditions: HT-29, 72 h, read-out: GI
How it was run: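 HT-29 cells in RPMI 1640 with 5% FBS at 37 °C, 5% CO2, >95% viability required. Plated at 5000 cells/well and left 18–24 h, then given 50 μM compound in triplicate. Viability measured 72 h later by CellTiter-Glo luminescence.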

| SMILES | inhibition of growth at 50 µM |
| --- | --- |
| CCOc1ccc(-c2cc(-c3ccc(Br)cc3)[nH]c(=N)c2C#N)cc1 | 75% |
| CCOc1ccccc1-c1cc(-c2ccc3c(c2)OCO3)[nH]c(=N)c1C#N | 91.2% |
| N#Cc1c(-c2ccsc2)cc(-c2ccc(Br)cc2)[nH]c1=O | -25% |
| Cc1[nH]c(=O)c(C#N)cc1-c1ccncc1 [MILRINONE] | 0% |
| N#Cc1c(-c2ccsc2)cc(-c2ccc3c(c2)OCO3)[nH]c1=O | -25% |
| N#Cc1c(-c2cccs2)cc(-c2ccc3c(c2)OCO3)[nH]c1=O | 6.14% |
| CCOc1ccc(-c2cc(-c3ccc4c(c3)OCO4)[nH]c(=N)c2C#N)cc1 | 87.7% |
| CCOc1ccc(-c2cc(-c3ccc4c(c3)OCO4)[nH]c(=O)c2C#N)cc1 | 3.84% |
| N#Cc1c(-c2cccs2)cc(-c2ccc(Br)cc2)[nH]c1=N | 98.7% |
| N#Cc1c(-c2cccs2)cc(-c2ccc(Br)cc2)[nH]c1=O | -20% |
| COc1ccccc1-c1cc(-c2ccc(Br)cc2)[nH]c(=O)c1C#N | 13.6% |
| N#Cc1c(-c2cccs2)cc(-c2ccc3c(c2)OCO3)[nH]c1=N | -20% |
| COc1ccccc1-c1cc(-c2ccc3c(c2)OCO3)[nH]c(=O)c1C#N | 0% |
| CCOc1ccc(-c2cc(-c3ccc(Br)cc3)[nH]c(=O)c2C#N)cc1 | 10.7% |
| CCOc1ccccc1-c1cc(-c2ccc(Br)cc2)[nH]c(=O)c1C#N | 2.81% |
| COc1ccccc1-c1cc(-c2ccc(Br)cc2)[nH]c(=N)c1C#N | 75% |
| CCOc1ccccc1-c1cc(-c2ccc3c(c2)OCO3)[nH]c(=O)c1C#N | 8.28% |
| COc1ccccc1-c1cc(-c2ccc3c(c2)OCO3)[nH]c(=N)c1C#N | 95% |
| N#Cc1c(-c2ccsc2)cc(-c2ccc(Br)cc2)[nH]c1=N | -5% |
| CCOc1ccccc1-c1cc(-c2ccc(Br)cc2)[nH]c(=N)c1C#N | 99.8% |
| N#Cc1c(-c2ccsc2)cc(-c2ccc3c(c2)OCO3)[nH]c1=N | 45% |
